A short description of data set [1]: Drug level in PBS buffer treated with gambogic acid at 50 uM preincubated for 10 mins followed by NADPH addition measured after 2 hrs in presence of GSH and absence of liver microsomes. Format: physicochemical. The procedure, abridged: (§1)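 GA 50 μM in 1.0 mL 0.1 M PBS pH 7.4 with GSH 5.0 mM and NADPH 6.0 mM (final). Line 7 uses rat liver microsomes 1.0 mg/mL; line 2 omits microsomes. Preincubated 10 min at 37 °C, started with NADPH, run 2 h at 37 °C, duplicate. Quenched with ice-cold acetonitrile and dried. LC-MS/MS in negative ESI, isocratic 65% acetonitrile / 10 mM ammonium acetate.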
(In general: Liver microsomes are a subcellular fraction often used to study metabolism.)

For data set [2], the system named is Liver microsome. The data set can be described thus: Drug level in rat liver microsomes treated with gambogic acid at 50 uM preincubated for 10 mins followed by NADPH addition measured after 2 hrs in presence of GSH. It is filed as ADME. Summed up:
as §1

The nature of data set [3]: Retention time of the compound in Sprague-Dawley rat bile treated with gambogic acid at 4 mg/kg, iv measured over 24 hrs by LC-DAD-MS/MS analysis. It is filed as ADME, organism-based. Details: dose 4 mg/kg, route intravenous; call rule not given here. The following applies: in vivo. Summed up:
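SD rats, n=4, bile-duct cannulated under chloral hydrate and allowed 1 h recovery. GA 4 mg/kg i.v.; bile collected on ice, pooled 0–24 h. C18 LC-DAD-MS/MS at 0.25 mL/min with acetonitrile gradient (38% to 80%) in 10 mM ammonium acetate, 40 °C, negative ESI.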

The nature of data set [4]: Drug metabolism in Sprague-Dawley rat bile assessed as 10-alpha sulfonic gambogic acid formation of at 4 mg/kg, iv measured over 24 hrs by LC-DAD-MS/MS analysis. Details: dose 4 mg/kg, route intravenous. It is filed as ADME, organism-based. The following applies: in vivo. The procedure, abridged:
(§2)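 Four SD rats bile-duct cannulated under chloral hydrate anesthesia, allowed 1 h recovery, pre-dose bile taken. Dosed 4 mg/kg GA i.v. Bile collected on ice and pooled 0–24 h, stored -20 °C. Gradient C18 LC (acetonitrile/10 mM ammonium acetate), 40 °C column, negative-ion ESI MS/MS.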

The nature of data set [5]: Drug metabolism in rat liver microsomes assessed as CYP450-mediated 9,10-epoxyl-gambogic acid formation at 50 uM preincubated for 10 mins followed by NADPH addition measured after 1 hr by LC-DAD-MS/MS analysis. It is filed as ADME. Summed up:
(§3)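 GA 50 µM with rat liver microsomes 1.0 mg/mL in 0.1 M PBS pH 7.4, pre-incubated 10 min at 37 °C. Started with NADPH (6.0 mM final) and run 1 h at 37 °C. Controls lacked NADPH or microsomes; duplicate. Stopped with ice-cold acetonitrile, centrifuged, supernatant dried and reconstituted. Isocratic LC (65% acetonitrile), negative-ion ESI MS/MS.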

Data set [6] can be described thus: Retention time of the compound in Sprague-Dawley rat bile at 4 mg/kg, iv measured over 24 hrs by LC-DAD-MS/MS analysis. Details: dose 4 mg/kg, route intravenous. The following applies: in vivo. Format: ADME, organism-based. The procedure, abridged: as §2
Data set [7] has as its system Liver microsome. Kind of data set: Drug metabolism in rat liver microsomes assessed as 9,10-epoxyl-gambogic acid formation at 50 uM preincubated for 10 mins by LC-MS/MS analysis in absence of NADPH. It is filed as ADME. Summed up:
as §3

Data set [8] can be described thus: Drug metabolism in rat liver microsomes assessed as CYP450-mediated 10-OHGA formation at 50 uM preincubated for 10 mins followed by NADPH addition measured after 1 hr by LC-DAD-MS/MS analysis. It is filed as ADME. The procedure, abridged: as §3
A short description of data set [9]: Drug metabolism in Sprague-Dawley rat feces assessed as formation of glucuronidation product at 4 mg/kg, iv measured over 24 hrs by LC-DAD-MS/MS analysis. Details: dose 4 mg/kg, route intravenous. The following applies: in vivo. It is filed as ADME, organism-based. Summed up: (§4)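 SD rats (250 ± 20 g), 4 mg/kg GA injection given i.v. via tail vein in 2 mL; feces from four rats pooled 0–24 h, stored -20 °C. Feces (0.6 g) homogenized in acetonitrile-water 50:50, sonicated, centrifuged, filtered, then extracted with ethyl acetate, dried under N2 at 40 °C, reconstituted in mobile phase. Gradient C18 LC, negative-ion ESI MS/MS.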

Data set [10] relates to Liver microsome. Kind of data set: Drug metabolism in rat liver microsomes assessed as glucuronidation product formation at 50 uM preincubated for 10 mins followed by UDPGA addition for 2 hrs measured 1 hr post beta-glucuronidase treatment by LC-MS/MS analysis. It is filed as ADME. Summed up:
(§5)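 Dried UDPGA microsomal incubate reconstituted in 0.1 M Tris pH 6.8. For enzymatic hydrolysis, about 830 units β-glucuronidase, 37 °C for 1 h; control without enzyme. For alkaline hydrolysis, with or without 0.5 M NaOH (10 µL), 2 h at room temperature, then neutralized with acetic acid to about pH 7. Analyzed by LC-MS/MS.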

The nature of data set [11]: Drug level in Sprague-Dawley rat feces at 4 mg/kg, iv measured over 24 hrs by LC-MS/MS analysis. Format: ADME, organism-based. As to conditions: in vivo. Also on record: dose 4 mg/kg, route intravenous. The procedure, abridged:
as §4

A short description of data set [12]: Drug metabolism in Sprague-Dawley rat gut assessed as formation of 10-beta sulfonic gambogic acid at 4 mg/kg, iv. Also on record: dose 4 mg/kg, route intravenous. The following applies: in vivo. Format: ADME, organism-based.
Data set [13] can be described thus: Drug metabolism in Sprague-Dawley rat feces assessed as formation of 9,10-epoxyl-gambogic acid at 4 mg/kg, iv measured over 24 hrs by LC-DAD-MS/MS analysis. Details: dose 4 mg/kg, route intravenous. As to conditions: in vivo. Format: ADME, organism-based. The procedure, abridged: as §4
Data set [14] relates to Liver microsome. Kind of data set: Drug metabolism in rat liver microsomes assessed as glucuronidation product formation at 50 uM preincubated for 10 mins followed by UDPGA addition measured after 2 hrs by LC-MS/MS analysis. Format: ADME. Summed up: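 GA 50 µM with alamethicin-treated rat liver microsomes 1.0 mg/mL and saccharic acid-1,4-lactone 6 mM in 0.05 M Tris-HCl pH 7.4, pre-incubated 10 min at 37 °C. Started with UDPGA (6.0 mM) and run 2 h at 37 °C. Controls lacked UDPGA or microsomes; duplicate. Acetonitrile quench, gradient LC, negative-ion ESI MS/MS.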

The test system of data set [15] is Plasma. The data set can be described thus: Drug metabolism in Sprague-Dawley rat plasma assessed as 10-OHGA formation at 4 mg/kg, iv measured over 4 hrs by LC-DAD-MS/MS analysis. Format: ADME, organism-based. Also on record: dose 4 mg/kg, route intravenous. As to conditions: in vivo. Summed up:
(§6)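 Six SD rats dosed 4 mg/kg GA i.v. via tail vein. Tail-vein blood taken before and 0.033–4 h post-dose into heparinized tubes, centrifuged 3000 × g 10 min at 4 °C, and plasma pooled 0–4 h. 1 mL extracted with 4 mL ethyl acetate, dried under N2 at 40 °C, reconstituted. Isocratic C18 LC (68% acetonitrile), negative-ion ESI MS/MS.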

A short description of data set [16]: Drug excretion in Sprague-Dawley rat feces at 2 mg/kg, iv measured within 48 hrs. It is filed as ADME, organism-based. Also on record: dose 2 mg/kg, route intravenous. As to conditions: read-out: Drug excretion.
The nature of data set [17]: Drug metabolism in rat liver microsomes assessed as SULT-mediated sulfonation. Format: ADME.
A short description of data set [18]: Drug metabolism in Sprague-Dawley rat feces assessed as 10-OHGA formation at 4 mg/kg, iv measured over 24 hrs by LC-DAD-MS/MS analysis. Format: ADME, organism-based. Details: dose 4 mg/kg, route intravenous. As to conditions: in vivo. Summed up: as §4
Data set [19] is described as follows: Drug metabolism in intestine (unknown origin) assessed as 10-beta sulfonic gambogic acid formation. It is filed as ADME, tissue-based. The procedure, abridged: (§7)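 Intestinal contents from undosed rats homogenized in 5 mL water, spiked with 100 µL of 1.0 mg/mL GA, incubated at 37 °C about 24 h, in duplicate. 1 mL extracted with ethyl acetate. LC-MS/MS in negative ESI with SIM at m/z 709.3.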

The nature of data set [20]: Drug metabolism in Sprague-Dawley rat gut assessed as formation of 10-alpha sulfonic gambogic acid at 4 mg/kg, iv. It is filed as ADME, organism-based. Details: dose 4 mg/kg, route intravenous. The following applies: in vivo.
Data set [21] in a line: Drug metabolism in Sprague-Dawley rat bile assessed as formation of 10-beta sulfonic gambogic acid at 4 mg/kg, iv measured over 24 hrs by LC-DAD-MS/MS analysis. It is filed as ADME, organism-based. Also on record: dose 4 mg/kg, route intravenous. The following applies: in vivo. Summed up:
as §2

Data set [22] is described as follows: Drug level in Sprague-Dawley rat urine at 4 mg/kg, iv measured over 24 hrs by LC-DAD-MS/MS analysis. It is filed as ADME, organism-based. Also on record: dose 4 mg/kg, route intravenous. As to conditions: in vivo. Summed up: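 Urine collected from four SD rats and pooled 0–24 h after 4 mg/kg GA i.v. via tail vein; stored -20 °C until LC-MS/MS analysis (negative-ion ESI).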

For data set [23], the system named is Liver microsome. The data set can be described thus: Drug metabolism in rat liver microsomes assessed as glucuronidation product formation at 50 uM preincubated for 10 mins followed by UDPGA addition for 2 hrs measured 2 hrs post NaOH treatment by LC-MS/MS analysis. It is filed as ADME. The procedure, abridged: as §5
In data set [24] the test system is Plasma. The data set can be described thus: Drug level in Sprague-Dawley rat plasma at 4 mg/kg, iv measured over 4 hrs by LC-DAD-MS/MS analysis. It is filed as ADME, organism-based. Also on record: dose 4 mg/kg, route intravenous. As to conditions: in vivo. Summed up: as §6
The nature of data set [25]: Drug metabolism in intestine (unknown origin) assessed as 10-alpha sulfonic gambogic acid formation. It is filed as ADME, tissue-based. Summed up:
as §7

For `CC(C)=CCC[C@]1(C)C=Cc2c(O)c3c(c(CC=C(C)C)c2O1)O[C@]12C(C3=O)C(SC[C@H](NC(=O)CC[C@H](N)C(=O)O)C(=O)NCC(=O)O)[C@@H]3C[C@H]1C(C)(C)O[C@@]2(C/C=C(/C)C(=O)O)C3=O` (stereo not given in full), the Drug metabolism entry (in data set [1]; in the data set on Liver microsome [2]) was “metabolite_detected” each time. This compound also registered a Retention_time in [3] of 5.7 min.

`CC(C)=CCC[C@]1(C)C=Cc2c(O)c3c(c(CC=C(C)C)c2O1)O[C@]12C(=C[C@@H]4C[C@H]1C(C)(C)O[C@@]2(C/C=C(/C)C(=O)O)C4=O)C3=O` [GAMBOGIC ACID]: the Drug metabolism result is “metabolite_not_detected” in data set [4]; “metabolite_detected” in [5]; “metabolite_not_detected” with Liver microsome [7]; “metabolite_detected” in [8]; “metabolite_detected” in [9]; “metabolite_not_detected” with Liver microsome [10]. Moreover, the Drug metabolism entry is given as “metabolite_detected” in data set [12]; “metabolite_detected” in [13]; “metabolite_detected” in the data set with Liver microsome [14]; “metabolite_detected” in the data set with Plasma [15]; “metabolite_not_detected” in [17]; “metabolite_detected” in data set [18]. For the same compound, the Drug metabolism result in [19] is on record as “metabolite_detected”; in [20] it was “metabolite_detected”; in data set [21] it was “metabolite_not_detected”; in the data set with Liver microsome [23] it was “metabolite_not_detected”; in [25], “metabolite_detected”. In data set [6], this compound showed a Retention_time of 44.8 min. For the same compound, the results for the Drug uptake entry (in data set [11]; in data set [22]; in the data set with Plasma [24]) were “Active”, “Not Active” and “Active”, respectively. Also, the dose excreted at 48 h in data set [16] was found to be 1.04%.

The values above are taken from ChEMBL document CHEMBL3526153, “Metabolism of gambogic acid in rats: a rare intestinal metabolic pathway responsible for its final disposition” (Drug Metab Dispos, 2011).
